Results on 10 molecules are retold here after ChEMBL document CHEMBL3352664 (Bioorg Med Chem, 2014).

Calls of active or inactive are those of the source. The calls are words filed in the database; no cut-off is given here. Bounds are passed on as bounds.

Test system in the first test: not listed separately
Briefly: Binding affinity to hematin in 40% aqueous DMSO and 20 mM HEPES buffer at pH 7.5 at 25 degC.
Details: not given
For the molecule `C[C@@H](CCCN1CCCCC1)Nc1ccnc2cc(Cl)ccc12`, the log K turned out to be 5.4.

The molecule `C[C@H](CCCNC(C)(C)C)Nc1ccnc2cc(Cl)ccc12` came in with a log K of 5.71.

Molecule `C[C@@H](CCCN(C)C)Nc1ccnc2cc(Cl)ccc12` displayed a log K of 4.95.

Turning to `C[C@H](CCCN1CCCCC1)Nc1ccnc2cc(Cl)ccc12`, the log K is 7.19.

The molecule `C[C@H](CCCN1CCOCC1)Nc1ccnc2cc(Cl)ccc12` came in with a log K of 5.69.

In turn, `C[C@@H](CCCNC(C)(C)C)Nc1ccnc2cc(Cl)ccc12` came in with a log K of 5.04.

`C[C@@H](CCCN1CCCC1)Nc1ccnc2cc(Cl)ccc12` returned a log K of 5.19.

Test system in another test: not listed separately
Briefly: Selectivity index, ratio of CC50 for african green monkey Vero cells to IC50 for chloroquine-sensitive Plasmodium falciparum. It is filed as functional.
Details: not given
With `C[C@@H](CCCN1CCCCC1)Nc1ccnc2cc(Cl)ccc12`, the “Selectivity Index” value amounted to 20154.

In the case of `C[C@H](CCCNC(C)(C)C)Nc1ccnc2cc(Cl)ccc12`, the “Selectivity Index” value is given as 24459.

With `C[C@@H](CCCN(C)C)Nc1ccnc2cc(Cl)ccc12`, the “Selectivity Index” value is on record as 12483.

As for `C[C@H](CCCN1CCCCC1)Nc1ccnc2cc(Cl)ccc12`, the “Selectivity Index” value stood at 4257.

With `C[C@H](CCCN1CCOCC1)Nc1ccnc2cc(Cl)ccc12`, the “Selectivity Index” value came to 4186.

Turning to `C[C@@H](CCCNC(C)(C)C)Nc1ccnc2cc(Cl)ccc12`, the “Selectivity Index” value turned out to be 7100.

`C[C@@H](CCCN1CCCC1)Nc1ccnc2cc(Cl)ccc12`: the “Selectivity Index” value was 1469.

The next test concerns Plasmodium falciparum. Briefly: Antiplasmodial activity against chloroquine-resistant Plasmodium falciparum K1 by Malaria SYBR Green I-nucleic acid staining based fluorescence assay. It is filed as functional, organism-based.
Details: not given
Put shortly: (§1)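 SYBR Green I fluorescence assay (MSF). DMSO stock at 5 mg/mL, two-fold serial dilutions in RPMI-1640-FBS, tested in duplicate wells. Parasitized erythrocytes (0.8% parasitaemia, 1.0% cell suspension) incubated 72 h at 37 °C under 5% CO2. Lysis buffer with SYBR Green I added, 1 h at 37 °C. Fluorescence read at 485/530 nm.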
Usually IC50 stands for the point on the concentration scale where inhibition reaches its midpoint. In turn, `C[C@@H](CCCN1CCCCC1)Nc1ccnc2cc(Cl)ccc12` registered an IC50 of 121 nM.

For `C[C@H](CCCNC(C)(C)C)Nc1ccnc2cc(Cl)ccc12`, the IC50 is over 1560 nM.

Turning to `C[C@@H](CCCN(C)C)Nc1ccnc2cc(Cl)ccc12`, the midpoint of inhibition, the IC50, lay at 358 nM.

Regarding `C[C@H](CCCN1CCCCC1)Nc1ccnc2cc(Cl)ccc12`, half-maximal inhibition (IC50) was put at 536 nM.

On to `C[C@H](CCCN1CCOCC1)Nc1ccnc2cc(Cl)ccc12`, for which it took 106 nM to reach half-maximal inhibition (IC50).

`C[C@@H](CCCNC(C)(C)C)Nc1ccnc2cc(Cl)ccc12` had an IC50 of over 1560 nM.

Molecule `C[C@@H](CCCN1CCCC1)Nc1ccnc2cc(Cl)ccc12` registered a 50% inhibitory concentration (IC50) of 60.4 nM.

Another test concerns Plasmodium yoelii. Briefly: Antimalarial activity against chloroquine-resistant Plasmodium yoelii N-67infected in Swiss Albino mouse assessed as mouse cured on day 28 at 100 mg/kg, po once daily for 7 days measured on day 4 post infection. It is filed as functional, organism-based. More on the design: dose 100 mg/kg.
Details: not given
The gist of the method:
(§2)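 P. yoelii N-67 (innately CQ-resistant) infection in Swiss albino mice (22 ± 2 g), 1 × 10^6 parasitized RBC on day 0. Groups of five dosed orally once daily from day 0, 100 mg/kg/day as aqueous suspension with a few drops of Tween 80. Parasitaemia read from thin blood smears every four days. % suppression uses the group mean vs untreated controls. Survival and cure (no parasitaemia) tracked to day 28.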
As to `CCN(CC)CCC[C@@H](C)Nc1ccnc2cc(Cl)ccc12` [(R)-CHLOROQUINE], the result was inactive.

On to `CCN(CC)CCC[C@H](C)Nc1ccnc2cc(Cl)ccc12`, for which the result was inactive.

For `C[C@@H](CCCN1CCCC1)Nc1ccnc2cc(Cl)ccc12`, the result was inactive.

Another test has as its system Plasmodium falciparum. Briefly: Resistance index, ratio of IC50 for chloroquine-resistant Plasmodium falciparum K1 to IC50 for chloroquine-sensitive Plasmodium falciparum 3D7. Format: functional.
Details: not given
The gist of the method: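 Resistance index computed as IC50 (K1) / IC50 (3D7). Both IC50s come from the 72 h SYBR Green I fluorescence assay on P. falciparum-infected erythrocytes, run with two-fold serial dilutions in duplicate wells.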
Turning to `C[C@@H](CCCN1CCCCC1)Nc1ccnc2cc(Cl)ccc12`, the “Ratio IC50” value was determined as 8.09.

With `C[C@H](CCCNC(C)(C)C)Nc1ccnc2cc(Cl)ccc12`, the “Ratio IC50” value is reported as over 335.

Turning to `C[C@@H](CCCN(C)C)Nc1ccnc2cc(Cl)ccc12`, the “Ratio IC50” value was found to be 20.88.

`C[C@H](CCCN1CCCCC1)Nc1ccnc2cc(Cl)ccc12`: the “Ratio IC50” value is 10.13.

With `C[C@H](CCCN1CCOCC1)Nc1ccnc2cc(Cl)ccc12`, the “Ratio IC50” value was found to be 3.76.

Take `C[C@@H](CCCNC(C)(C)C)Nc1ccnc2cc(Cl)ccc12`: the “Ratio IC50” value is reported as over 47.43.

In the case of `C[C@@H](CCCN1CCCC1)Nc1ccnc2cc(Cl)ccc12`, the “Ratio IC50” value worked out at 3.83.

For another test, the system named is Plasmodium yoelii. Briefly: Antimalarial activity against chloroquine-resistant Plasmodium yoelii N-67infected in Swiss Albino mouse assessed as mouse cured on day 28 at 20 mg/kg, po once daily for 4 days measured on day 4 post infection. It is filed as functional, organism-based. More on the design: dose 20 mg/kg.
Details: not given
Put shortly:
(§3)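 Reference arm in the N-67 P. yoelii Swiss albino mouse model. 1 × 10^6 parasitized RBC given on day 0, five mice per group, oral dosing once daily. Parasitaemia from thin blood smears every four days; % suppression from the group mean vs untreated controls. Survival and cure (no parasitaemia) followed to day 28.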
As to `CCN(CC)CCCC(C)Nc1ccnc2cc(Cl)ccc12` (racemic) [CHLOROQUINE], the result was inactive.

The test system of another test is Plasmodium yoelii. Briefly: Antimalarial activity against chloroquine-resistant Plasmodium yoelii N-67infected in Swiss Albino mouse assessed as suppression of parasitemia at 100 mg/kg, po once daily for 7 days measured on day 4 post infection. Format: functional.
Details: not given
Put shortly:
as §2
A word on the inhibition in vivo: it is the share of the control response that was lost under treatment. Take `CCN(CC)CCC[C@@H](C)Nc1ccnc2cc(Cl)ccc12` [(R)-CHLOROQUINE]: the inhibition in vivo at 100 mg/kg was determined as 100%.

In the case of `CCN(CC)CCC[C@H](C)Nc1ccnc2cc(Cl)ccc12`, the inhibition in vivo at 100 mg/kg was 100%.

With `C[C@@H](CCCN1CCCC1)Nc1ccnc2cc(Cl)ccc12`, the inhibition in vivo at 100 mg/kg worked out at 100%.

A further test concerns Plasmodium falciparum. Briefly: Antiplasmodial activity against chloroquine-sensitive Plasmodium falciparum 3D7 by Malaria SYBR Green I-nucleic acid staining based fluorescence assay. Format: functional, organism-based.
Details: not given
The gist of the method:
as §1
As to `C[C@@H](CCCN1CCCCC1)Nc1ccnc2cc(Cl)ccc12`, the midpoint of inhibition, the IC50, lay at 14.9 nM.

On to `C[C@H](CCCNC(C)(C)C)Nc1ccnc2cc(Cl)ccc12`, for which it took 4.66 nM to reach half-maximal inhibition (IC50).

In turn, `C[C@@H](CCCN(C)C)Nc1ccnc2cc(Cl)ccc12` displayed an IC50 of 17.1 nM.

Molecule `C[C@H](CCCN1CCCCC1)Nc1ccnc2cc(Cl)ccc12` yielded an IC50 of 52.9 nM.

In turn, `C[C@H](CCCN1CCOCC1)Nc1ccnc2cc(Cl)ccc12` returned a 50% inhibitory concentration (IC50) of 28.1 nM.

Molecule `C[C@@H](CCCNC(C)(C)C)Nc1ccnc2cc(Cl)ccc12` yielded a 50% inhibitory concentration (IC50) of 33 nM.

As to `C[C@@H](CCCN1CCCC1)Nc1ccnc2cc(Cl)ccc12`, the IC50 was 15.8 nM.

The subject of a further test is Plasmodium yoelii. Briefly: Antimalarial activity against chloroquine-resistant Plasmodium yoelii N-67infected in Swiss Albino mouse assessed as mouse survival on day 28 at 20 mg/kg, po once daily for 4 days measured on day 4 post infection. It is filed as functional, organism-based. The arrangement: dose 20 mg/kg.
Details: not given
The gist of the method: as §3
For the molecule `CCN(CC)CCCC(C)Nc1ccnc2cc(Cl)ccc12` (racemic) [CHLOROQUINE], the result was Active.

Another test deals with Heme. Briefly: Binding affinity to heme assessed as inhibition of 1-oleoyl-rac-glycerol-induced beta-hematin polymerization by UV spectrophotometry.
Details: not given
As to `C[C@@H](CCCN1CCCCC1)Nc1ccnc2cc(Cl)ccc12`, the half-inhibitory concentration (IC50) amounted to 150 µM.

On to `C[C@H](CCCNC(C)(C)C)Nc1ccnc2cc(Cl)ccc12`, for which the IC50 came out at 170 µM.

Consider `C[C@@H](CCCN(C)C)Nc1ccnc2cc(Cl)ccc12`, for which the half-maximal inhibitory concentration (IC50) was 150 µM.

In the case of `C[C@H](CCCN1CCCCC1)Nc1ccnc2cc(Cl)ccc12`, the concentration for half-maximal inhibition (IC50) came to 130 µM.

Regarding `C[C@H](CCCN1CCOCC1)Nc1ccnc2cc(Cl)ccc12`, the IC50 turned out to be 150 µM.

Regarding `C[C@@H](CCCNC(C)(C)C)Nc1ccnc2cc(Cl)ccc12`, the concentration for half-maximal inhibition (IC50) was determined as 150 µM.

In the case of `C[C@@H](CCCN1CCCC1)Nc1ccnc2cc(Cl)ccc12`, the IC50 stood at 180 µM.

A further test relates to Plasmodium yoelii. Briefly: Antimalarial activity against chloroquine-resistant Plasmodium yoelii N-67infected in Swiss Albino mouse assessed as suppression of parasitemia at 20 mg/kg, po once daily for 4 days measured on day 4 post infection. Format: functional. The following applies: N-67, 96 h. Put shortly: as §3
With `CCN(CC)CCCC(C)Nc1ccnc2cc(Cl)ccc12` (racemic) [CHLOROQUINE], the inhibition in vivo at 20 mg/kg was 99%.
